RGS4 pot = RGS4 potentiators or activators, primary screen, cell-based, HEK293 M3R inducible RGS4, calcium flux. actives 0.92% (n = 310,000). carbachol calcium flux Fluo4; active compounds read low. B-score at 10 µM;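 active = B-score of the integrated calcium signal more than 4 SD below the library mean, with starting fluorescence not abnormally high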;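 note: negative B-score means reduced calcium response which marks RGS4 activation or potentiation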
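Material: Inducible-RGS4 HEK293 cells carrying M3 receptor; also added: carbachol at ECmax as muscarinic agonist stimulus; incubation: compound preincubation 20 min at room temperature before agonist; signal: Fluo4-AM (2 µM) calcium-flux fluorescence, kinetic read; measure: integrated calcium ratio converted to B score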
MrgX1 allo act = positive allosteric modulators of MrgX1, primary screen, HEK293 cells, Fluo-4 calcium flux; Mas-related G-protein coupled receptor member X1 (Homo sapiens), Q96LB2; FDSS; active compounds read high; B-score at 10 µM; actives 0.63% (n = 310,000); AID 588675, 2011;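 active = plate-corrected calcium response at least 3 library SD above typical, normal starting fluorescence, not activating the receptor alone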;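 note: compound read alongside a low EC10 to EC30 dose of BAM8-22 agonist; peak minus trough fluorescence over baseline measured at the second addition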
Target sequence (Q96LB2 whole entry, looked up): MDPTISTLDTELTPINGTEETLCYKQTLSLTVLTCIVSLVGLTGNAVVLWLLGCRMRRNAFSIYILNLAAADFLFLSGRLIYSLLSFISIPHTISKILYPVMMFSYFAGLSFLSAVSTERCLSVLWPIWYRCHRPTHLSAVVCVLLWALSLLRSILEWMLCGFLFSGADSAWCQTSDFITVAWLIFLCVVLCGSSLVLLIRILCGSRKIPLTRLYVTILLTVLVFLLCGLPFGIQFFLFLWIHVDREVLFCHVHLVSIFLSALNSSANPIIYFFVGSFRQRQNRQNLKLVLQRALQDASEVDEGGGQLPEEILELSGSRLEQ
MrgX1 ag = agonists of human MrgX1 receptor, primary screen, HEK293 cells, Fluo-4 calcium flux; Fluo-4 calcium fluorescence, agonist mode; active compounds read high; B-score at 10 µM; actives 0.44% (n = 310,000); Mas-related G-protein coupled receptor member X1 (Homo sapiens), Q96LB2;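 active = calcium response B-score plate-corrected fluorescence ratio at least 3 library SD, with starting fluorescence B-score inside 5 SD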
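Assay system: stable human MrgX1 HEK293 cell line. Quantity: 15,000 cells per well. Schedule: cells plated overnight, dye loaded 0.5 h 37 °C, 0.5 h room temperature. Detection: Fluo-4 NW calcium-flux fluorescence, kinetic read. Read-out basis: peak-minus-minimum fluorescence over baseline, converted to B scores. Control set: positive and negative control wells on each plate.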
MrgX1 antagonist = antagonists of human MrgX1 receptor, primary screen, HEK293 cells, Fluo-4 calcium flux. Mas-related G-protein coupled receptor member X1 (Homo sapiens), Q96LB2. BAM8-22 antagonism; active compounds read low. B-score at 10 µM. actives 1.3% (n = 310,000);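 active = calcium-response B-score plate-corrected more than 3 library SD below zero, starting fluorescence within 5 deviations, no agonist response on first addition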;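 note: peak minus trough fluorescence over baseline after final BAM8-22 challenge near maximal dose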
RGS4 inh = RGS4 inhibitors, primary screen, cell-based, HEK293 M3R inducible RGS4, calcium flux; Regulator of G-protein signaling 4 (Homo sapiens), P49798; Fluo-4 calcium flux; active compounds read high; triggered by carbachol at its EC20; B-score at 10 µM; actives 0.45% (n = 310,000); AID 463165, 2010;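 active = B-score, a plate-corrected calcium signal, over three deviations above library mean, with baseline fluorescence within five deviations of library mean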;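 note: RGS4 expression induced by doxycycline in cells with stable M3 receptor; B-score is computed from the integrated fluorescence ratio over baseline after carbachol; higher B-score means a larger calcium signal and so more RGS4 inhibition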
Target sequence (P49798 whole entry, looked up): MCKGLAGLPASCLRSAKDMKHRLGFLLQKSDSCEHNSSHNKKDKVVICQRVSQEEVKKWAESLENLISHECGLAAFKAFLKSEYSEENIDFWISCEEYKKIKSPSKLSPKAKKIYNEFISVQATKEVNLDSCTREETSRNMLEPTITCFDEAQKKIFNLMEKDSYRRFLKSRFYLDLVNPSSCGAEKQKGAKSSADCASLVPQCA
RGS4 block valid = enhanced carbachol calcium response, M3R/RGS4 cells, RGS4 inhibitor project, cell-based, validation screen, HEK293 M3R/RGS4, calcium flux | calcium response, % at 10 µM | shares compounds with RGS4 inh | carbachol calcium Fluo-4 fluorescence; carbachol added at its EC20; 0 = buffer wells, 100 = carbachol control | actives 65% (n = 1,700);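 active = duplicate-averaged calcium response above the buffer-only control mean plus 5 SD of those controls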;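 note: integrated fluorescence ratio F max minus min over baseline F0; higher response in RGS4-induced cells means RGS4 inhibition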
M3R Ca ctr = carbachol calcium response in non-induced M3R cells, confirmation, counter-screen for RGS4 inhibitor project, cell-based, HEK293 M3R. shares compounds with RGS4 inh. carbachol calcium Fluo-4; submaximal (EC20) carbachol stimulus; buffer wells 0%, carbachol control wells 100%. activity (percent), % at 10 µM. actives 20% (n = 1,900). AID 493000, 2010; call rule not given here;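 note: RGS4 induction absent so cells express M3R without RGS4; higher means more calcium signal and flags a non-specific hit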
RGS4 inh ctr2 = second counter-screen for RGS4 inhibitors: non-induced cells without carbachol. AID 493001. actives 22% (n = 1,900). shares compounds with RGS4 inh. HEK293 M3R/RGS4 non-induced, Fluo-4 calcium, no carbachol; normalised: buffer wells 0%, carbachol wells 100%. calcium response (agonist-mode artifact), % at 10 µM;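 active = duplicate-averaged calcium rise in uninduced cells above buffer wells' mean plus 5 SD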
A number is an active result; . = inactive; / = no result shown. Only some compounds are listed: those with a hit (about 3.5% of all), similar ones and a draw of the others.

SMILES | RGS4 pot | MrgX1 allo act | MrgX1 ag | MrgX1 antagonist | RGS4 inh | RGS4 block valid | M3R Ca ctr | RGS4 inh ctr2
O=[N+]([O-])c1ccc(-c2nn(-c3ccccc3)cc2/C=N/n2c(-c3ccncc3)n[nH]c2=S)cc1 | . | . | . | . | . | . | . | .
O=c1[nH]c(NNC(=S)NCc2ccccc2)nc2c1C1(CCCCC1)Cc1ccccc1-2 | . | . | . | . | 13 | 30% | . | .
C=CCn1c(CCCNC(=O)C(C)(C)C)nc2ccccc21 | . | . | . | . | . | / | / | /
CC1(c2ccc([N+](=O)[O-])cc2)NC(=O)NC1=O (centres undefined) | . | . | . | . | . | / | / | /
COc1cc(C(=O)NCCOc2ccccc2)c(Br)c(OC)c1OC | . | . | . | . | . | / | / | /
CCN(C(=O)Cc1c(C(=O)O)n(C)c2ccccc12)c1cccc(C)c1 | . | . | . | . | . | . | . | .
Fc1ccccc1CN1CCCC(NC2CCC2)C1 (centres undefined) | . | . | . | . | 6.9 | 8.0% | . | .
COc1cc(/C=C/C(=O)O)ccc1O | . | . | . | . | . | / | / | /
O=C(Oc1cccc2cccnc12)c1cccs1 | . | . | . | . | 7.3 | 48% | . | .
O=C1NC(=O)/C(=C/c2ccc(-c3cccc([N+](=O)[O-])c3)o2)S1 | . | . | . | . | . | / | / | /
COc1ccc(NC(=O)/C(Cl)=C(/Cl)S(=O)Cc2ccccc2)cn1 (centres undefined) | . | . | . | . | 27 | 46% | . | .
N#C/C(=C\c1ccccc1OCc1ccc(C(=O)O)cc1)C(=O)Nc1ccc(O)cc1 | . | . | . | . | 6.91 | 13.5% | . | .
CC1=C(C#N)c2nc(N)c(C#N)c(C)c2/C1=C\c1ccc(-c2ccccc2C(=O)O)o1 | . | / | / | / | 5.6 | 24% | 32% | .
C=CCNc1nnc(SC2CC(=O)N(c3ccc(OCCC)cc3)C2=O)s1 (centres undefined) | . | . | . | . | . | . | . | .
Cc1ccc(C(=O)/C=C/C(=O)O)cc1 | . | . | . | . | 16 | 64% | 44% | 14%
CC(CN1CCCCC1)OC(=O)c1ccc2c(c1)OCO2 (centres undefined) | . | . | . | . | . | / | / | /
COC(=O)c1cn(C(=O)OC)c2ccccc12 | . | . | . | . | . | / | / | /
CCOC(=O)/C(=C/c1ccc(OC(=O)c2ccncc2)cc1)C(C)=O | . | . | 29.1 | . | 7.63 | 27.5% | 41.5% | 16.0%
CCc1ccc(-c2cnc3nc[nH]c(=O)c3n2)cc1 | . | . | . | . | . | / | / | /
O=C1Cc2ccccc2C(=O)N1c1ccccc1 | . | . | . | . | 5.6 | 5.0% | . | .
CCn1c(=O)c([N+](=O)[O-])c(NCC(O)c2ccccc2)c2ccccc21 (centres undefined) | . | . | . | . | . | / | / | /
CC(=O)N1CC(=O)N=C1SCC(=O)Nc1nc(C)c(-c2ccccc2)s1 | . | . | . | . | . | . | . | .
CC1=CC(C)(C)N2C(=O)C3(C(C#N)=C(N)OC4=C3C(=O)CC(C)(C)C4)c3cccc1c32 (centres undefined) | . | / | / | / | . | / | / | /
COCCOC(=O)/C(=C/c1ccc(OC(=O)c2ccccc2)cc1)C(C)=O | . | . | 31.5 | . | 14.7 | 82.5% | . | 16.5%
Oc1ccc(C2Nc3cccc4cccc(c34)N2)c(O)c1 | . | . | . | . | 7.71 | 9.5% | . | .
SMILES | RGS4 pot | MrgX1 allo act | MrgX1 ag | MrgX1 antagonist | RGS4 inh | RGS4 block valid | M3R Ca ctr | RGS4 inh ctr2
CSc1nc(N(C)CCO)c2sc3nc(-c4ccco4)c4c(c3c2n1)CCC4 | . | . | . | . | 4.9 | . | . | 10%
Cc1cccc(S(=O)Cc2ccc(C(=O)N3CCN(C(=O)c4ccco4)CC3)o2)c1 (centres undefined) | . | . | . | . | . | / | / | /
O=C(Nc1ccc(Cl)cc1)c1ccc2ncsc2c1 | . | . | . | . | . | / | / | /
COC(=O)CSc1[nH]c2ccc(F)cc2c1[N+](=O)[O-] | . | . | . | . | 19 | 34% | . | .
COC(=O)c1c(C)oc2c1cc(NS(=O)(=O)c1ccc(C(=O)O)cc1)c1ccccc12 | . | . | . | . | 5.61 | 15.5% | . | .
Cc1cc(NC(=O)CN2C(=O)NC3(CCCCCC3)C2=O)no1 | . | . | . | . | . | / | / | /
COc1ccc(C2c3c(-c4ccccc4O)n[nH]c3C(=O)N2Cc2ccco2)cc1OC (centres undefined) | . | . | . | . | . | / | / | /
COc1ccc(C(=O)Nc2cccc3cccnc23)cc1OC | . | . | . | . | 4.9 | . | . | .
CC1(C)CC(=O)C(=Cc2cn(-c3ccccc3)nc2-c2ccccc2)C(=O)C1 | . | . | . | . | . | . | . | .
COc1ccc2c(c1)Cc1sc(NC(=O)c3ccco3)nc1-2 | . | . | . | . | . | / | . | .
N#Cc1c(NC(=O)CSc2ncn[nH]2)sc2c1CCCCC2 | . | . | . | . | . | / | . | .
CNc1cc(CS(=O)c2ccccc2)nc(-c2ccccc2)n1 (centres undefined) | . | . | . | . | . | / | / | /
O=[N+]([O-])c1ccc(OCCCCCN2CCOCC2)cc1 | . | . | . | . | . | / | / | /
O=C(CNC(=O)C(c1ccccc1)c1ccccc1)N/N=C\c1cccc(O)c1 | . | . | . | . | . | / | / | /
CC(C)(C)C(=O)NC1CCN(CC(=O)Nc2ccc3c(c2)OCO3)CC1 | . | . | . | . | . | / | / | /
O=C(/C(=N\O)n1cncn1)c1ccc(Cl)cc1Cl | . | . | . | . | . | / | / | /

Compound activity deposited in PubChem BioAssay by Johns Hopkins Ion Channel Center.
